Reference: ChEMBL document CHEMBL5661979, “Pharmacological inhibition of BMK1 suppresses tumor growth through promyelocytic leukemia protein” (Cancer Cell, 2010)

What was measured:
[1] = target: Serine/threonine-protein kinase PLK4 (Homo sapiens, UniProt O00444); assay: Binding affinity to PLK4 (unknown origin) assessed as dissociation constant by ATP-competition binding assay
[2] = target: Serine/threonine-protein kinase tousled-like 2 (Homo sapiens, UniProt Q86UE8); assay: Inhibition of TLK2 in human HeLa cells lysate at 50 uM pre incubated for 15 mins followed by ADP acyl phosphate probe addition and measured after 10 mins by LC-MS/MS analysis relative to control; type: subcellular; details: time 25.0 min
Chain of Serine/threonine-protein kinase tousled-like 2 (Q86UE8 whole entry, looked up, the tested form may be a part): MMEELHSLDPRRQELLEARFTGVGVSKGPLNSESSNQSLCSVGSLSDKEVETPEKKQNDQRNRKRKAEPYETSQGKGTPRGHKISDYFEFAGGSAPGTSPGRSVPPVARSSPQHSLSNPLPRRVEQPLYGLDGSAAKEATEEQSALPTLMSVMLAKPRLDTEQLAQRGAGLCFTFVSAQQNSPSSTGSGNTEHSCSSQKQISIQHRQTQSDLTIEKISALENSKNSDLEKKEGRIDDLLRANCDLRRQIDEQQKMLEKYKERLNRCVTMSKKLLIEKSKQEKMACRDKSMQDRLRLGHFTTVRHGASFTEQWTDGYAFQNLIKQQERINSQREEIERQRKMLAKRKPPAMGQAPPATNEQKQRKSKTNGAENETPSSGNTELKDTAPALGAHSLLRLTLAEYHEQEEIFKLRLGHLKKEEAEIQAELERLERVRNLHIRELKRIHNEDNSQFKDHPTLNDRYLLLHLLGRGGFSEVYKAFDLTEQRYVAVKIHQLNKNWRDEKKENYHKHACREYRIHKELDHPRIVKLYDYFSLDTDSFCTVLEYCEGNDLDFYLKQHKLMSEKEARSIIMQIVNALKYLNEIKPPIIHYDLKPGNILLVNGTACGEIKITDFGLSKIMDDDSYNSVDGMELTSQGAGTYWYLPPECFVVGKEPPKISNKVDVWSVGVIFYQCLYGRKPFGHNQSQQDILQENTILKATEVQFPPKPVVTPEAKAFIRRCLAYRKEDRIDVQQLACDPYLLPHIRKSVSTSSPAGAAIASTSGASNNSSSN

[3] = target: Ribosomal protein S6 kinase alpha-1 (Homo sapiens, UniProt Q15418); assay: Inhibition of RSK1 domain 2 in human HeLa cells lysate pre incubated for 15 mins followed by ATP acyl phosphate probe addition and measured after 10 mins by LC-MS/MS analysis; type: subcellular
Chain of Ribosomal protein S6 kinase alpha-1 (Q15418 whole entry, the tested form may be a part): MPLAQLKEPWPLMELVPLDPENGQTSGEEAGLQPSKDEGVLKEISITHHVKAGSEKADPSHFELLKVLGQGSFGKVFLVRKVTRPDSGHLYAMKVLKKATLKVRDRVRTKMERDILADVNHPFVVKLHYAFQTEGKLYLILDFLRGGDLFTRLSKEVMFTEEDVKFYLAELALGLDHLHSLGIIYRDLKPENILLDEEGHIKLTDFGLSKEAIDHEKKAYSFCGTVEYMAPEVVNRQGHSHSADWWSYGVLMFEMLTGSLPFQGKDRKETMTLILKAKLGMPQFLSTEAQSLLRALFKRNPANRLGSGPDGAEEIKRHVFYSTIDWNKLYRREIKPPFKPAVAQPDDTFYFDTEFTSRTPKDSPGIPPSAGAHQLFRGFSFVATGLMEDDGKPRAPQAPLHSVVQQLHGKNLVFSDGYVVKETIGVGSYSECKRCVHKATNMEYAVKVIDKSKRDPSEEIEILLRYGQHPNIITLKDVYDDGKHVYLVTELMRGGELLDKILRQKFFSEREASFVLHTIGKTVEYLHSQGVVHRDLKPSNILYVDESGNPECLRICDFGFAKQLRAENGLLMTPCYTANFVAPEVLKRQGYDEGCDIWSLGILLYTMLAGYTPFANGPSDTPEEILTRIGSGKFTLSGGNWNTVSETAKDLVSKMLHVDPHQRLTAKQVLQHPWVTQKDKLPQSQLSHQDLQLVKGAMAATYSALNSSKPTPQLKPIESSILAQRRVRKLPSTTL

[4] = Inhibition of NEK6/7 in human HeLa cells lysate at 10 uM pre incubated for 15 mins followed by ADP acyl phosphate probe addition and measured after 10 mins by LC-MS/MS analysis relative to control; details: 25 min, condition cancer
[5] = target: T1, Serine/threonine-protein kinase Sgk3 (Homo sapiens, UniProt Q96BR1); assay: Inhibition of SGK3 K2 site in human HeLa cells lysate pre incubated for 15 mins followed by ATP acyl phosphate probe addition and measured after 10 mins by LC-MS/MS analysis; type: subcellular
T1 sequence (Q96BR1 whole entry): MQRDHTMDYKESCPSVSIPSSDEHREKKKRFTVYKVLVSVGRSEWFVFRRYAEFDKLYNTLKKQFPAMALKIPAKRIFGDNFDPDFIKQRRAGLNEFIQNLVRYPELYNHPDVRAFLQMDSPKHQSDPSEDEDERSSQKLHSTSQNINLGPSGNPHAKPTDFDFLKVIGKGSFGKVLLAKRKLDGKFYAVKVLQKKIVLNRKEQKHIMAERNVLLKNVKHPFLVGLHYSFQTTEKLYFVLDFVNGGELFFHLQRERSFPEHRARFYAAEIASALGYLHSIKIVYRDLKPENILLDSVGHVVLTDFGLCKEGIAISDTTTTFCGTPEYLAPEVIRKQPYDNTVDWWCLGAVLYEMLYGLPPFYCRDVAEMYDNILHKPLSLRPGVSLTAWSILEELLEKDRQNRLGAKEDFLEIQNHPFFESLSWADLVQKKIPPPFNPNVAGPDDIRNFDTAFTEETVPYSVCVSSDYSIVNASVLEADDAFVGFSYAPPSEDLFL

[6] = target: Calcium/calmodulin-dependent protein kinase type II subunit delta (Homo sapiens, UniProt Q13557); assay: Inhibition of CAMK2d in human HeLa cells lysate at 10 uM pre incubated for 15 mins followed by ATP acyl phosphate probe addition and measured after 10 mins by LC-MS/MS analysis relative to control; type: subcellular; details: time 25.0 min
Chain of Calcium/calmodulin-dependent protein kinase type II subunit delta (Q13557 whole entry, the tested form may be a part): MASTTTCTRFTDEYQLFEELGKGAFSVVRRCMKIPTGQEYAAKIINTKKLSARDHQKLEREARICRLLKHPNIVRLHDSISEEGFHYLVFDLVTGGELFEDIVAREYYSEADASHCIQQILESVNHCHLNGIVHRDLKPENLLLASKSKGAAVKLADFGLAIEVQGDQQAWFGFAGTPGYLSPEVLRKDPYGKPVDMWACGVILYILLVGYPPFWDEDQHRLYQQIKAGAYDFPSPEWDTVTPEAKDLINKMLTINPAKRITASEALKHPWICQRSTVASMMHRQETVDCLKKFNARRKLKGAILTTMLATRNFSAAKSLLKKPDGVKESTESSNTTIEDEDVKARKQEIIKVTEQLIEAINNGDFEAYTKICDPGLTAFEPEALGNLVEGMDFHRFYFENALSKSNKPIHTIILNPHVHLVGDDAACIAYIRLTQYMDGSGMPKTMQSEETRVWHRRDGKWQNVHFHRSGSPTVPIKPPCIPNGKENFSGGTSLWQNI
Outline: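 KiNativ-type profiling in HeLa lysate (5 mg/mL total protein). Lysate preincubated 15 min with inhibitor at 50, 10, 2, 0.8 or 0 μM, then ATP or ADP acylphosphate probe added (5 μM final) for 10 min. Reaction stopped with urea and analysed by targeted MS, using up to four fragment ions per kinase peptide-probe conjugate. % inhibition calculated against untreated lysate. Duplicate reactions.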

[7] = target: Serine/threonine-protein kinase 24 (Homo sapiens, UniProt Q9Y6E0); assay: Inhibition of MST3 in human HeLa cells lysate at 50 uM pre incubated for 15 mins followed by ATP acyl phosphate probe addition and measured after 10 mins by LC-MS/MS analysis relative to control; type: subcellular; details: time 25.0 min
Chain of Serine/threonine-protein kinase 24 (Q9Y6E0 whole entry, looked up): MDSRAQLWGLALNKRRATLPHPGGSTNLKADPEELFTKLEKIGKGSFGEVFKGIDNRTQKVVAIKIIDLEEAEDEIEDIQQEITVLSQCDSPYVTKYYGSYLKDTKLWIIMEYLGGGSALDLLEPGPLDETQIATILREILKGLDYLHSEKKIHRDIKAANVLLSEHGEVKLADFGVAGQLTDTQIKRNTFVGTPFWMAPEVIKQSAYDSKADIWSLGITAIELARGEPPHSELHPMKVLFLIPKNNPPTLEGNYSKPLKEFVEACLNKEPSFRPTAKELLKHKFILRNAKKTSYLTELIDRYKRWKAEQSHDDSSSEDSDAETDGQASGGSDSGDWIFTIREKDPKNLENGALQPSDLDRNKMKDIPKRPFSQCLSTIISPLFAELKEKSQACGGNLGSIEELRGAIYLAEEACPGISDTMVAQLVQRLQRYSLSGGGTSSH

[8] = target: Insulin receptor (Homo sapiens, UniProt P06213); assay: Inhibition of INSR in human HeLa cells lysate at 10 uM pre incubated for 15 mins followed by ADP acyl phosphate probe addition and measured after 10 mins by LC-MS/MS analysis relative to control; type: subcellular; details: time 25.0 min
[9] = target: Phosphatidylinositol 4-kinase alpha (Homo sapiens, UniProt P42356); assay: Inhibition of PIK4CA in human HeLa cells lysate at 10 uM pre incubated for 15 mins followed by ATP acyl phosphate probe addition and measured after 10 mins by LC-MS/MS analysis relative to control; type: subcellular; details: time 25.0 min
[10] = target: RAC-alpha serine/threonine-protein kinase (Homo sapiens, UniProt P31749); assay: Inhibition of AKT1 in human HeLa cells lysate pre incubated for 15 mins followed by ATP acyl phosphate probe addition and measured after 10 mins by LC-MS/MS analysis; type: subcellular
Chain of RAC-alpha serine/threonine-protein kinase (P31749 whole entry, the tested form may be a part): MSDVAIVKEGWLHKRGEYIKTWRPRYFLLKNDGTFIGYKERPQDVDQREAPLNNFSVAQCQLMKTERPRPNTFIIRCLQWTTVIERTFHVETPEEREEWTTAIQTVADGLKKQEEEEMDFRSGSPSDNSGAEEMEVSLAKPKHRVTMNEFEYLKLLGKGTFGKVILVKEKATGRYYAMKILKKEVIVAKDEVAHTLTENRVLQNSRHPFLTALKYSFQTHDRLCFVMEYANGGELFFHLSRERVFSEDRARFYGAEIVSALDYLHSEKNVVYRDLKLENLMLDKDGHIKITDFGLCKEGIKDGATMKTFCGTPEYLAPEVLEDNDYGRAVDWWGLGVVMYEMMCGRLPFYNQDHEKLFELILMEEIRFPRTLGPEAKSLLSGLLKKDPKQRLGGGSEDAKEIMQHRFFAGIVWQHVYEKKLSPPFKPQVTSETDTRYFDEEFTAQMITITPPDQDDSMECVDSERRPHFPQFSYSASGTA
Outline: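 HeLa cell lysates (5 mg/mL total protein) were preincubated with inhibitor at 0, 0.8, 2, 10 or 50 μM for 15 min. ATP or ADP acylphosphate probe was then added (5 μM final) for 10 min, and reactions were stopped with urea. Up to four fragment ions per kinase probe-peptide were quantified by targeted MS. % inhibition was taken relative to untreated lysate. Run in duplicate.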

[11] = Toxicity in C57Bl/6 mouse assessed as effect on globulin level at 50 mg/kg, ip for 14 days (reference value: 2.3 g/dl); type: organism-based; details: in vivo, 336 h, time 14 day
[12] = target: Wee1-like protein kinase (Homo sapiens, UniProt P30291); assay: Inhibition of Wee1 in human HeLa cells lysate at 2 uM pre incubated for 15 mins followed by ATP acyl phosphate probe addition and measured after 10 mins by LC-MS/MS analysis relative to control; type: subcellular; details: time 25.0 min
Chain of Wee1-like protein kinase (P30291 whole entry, looked up): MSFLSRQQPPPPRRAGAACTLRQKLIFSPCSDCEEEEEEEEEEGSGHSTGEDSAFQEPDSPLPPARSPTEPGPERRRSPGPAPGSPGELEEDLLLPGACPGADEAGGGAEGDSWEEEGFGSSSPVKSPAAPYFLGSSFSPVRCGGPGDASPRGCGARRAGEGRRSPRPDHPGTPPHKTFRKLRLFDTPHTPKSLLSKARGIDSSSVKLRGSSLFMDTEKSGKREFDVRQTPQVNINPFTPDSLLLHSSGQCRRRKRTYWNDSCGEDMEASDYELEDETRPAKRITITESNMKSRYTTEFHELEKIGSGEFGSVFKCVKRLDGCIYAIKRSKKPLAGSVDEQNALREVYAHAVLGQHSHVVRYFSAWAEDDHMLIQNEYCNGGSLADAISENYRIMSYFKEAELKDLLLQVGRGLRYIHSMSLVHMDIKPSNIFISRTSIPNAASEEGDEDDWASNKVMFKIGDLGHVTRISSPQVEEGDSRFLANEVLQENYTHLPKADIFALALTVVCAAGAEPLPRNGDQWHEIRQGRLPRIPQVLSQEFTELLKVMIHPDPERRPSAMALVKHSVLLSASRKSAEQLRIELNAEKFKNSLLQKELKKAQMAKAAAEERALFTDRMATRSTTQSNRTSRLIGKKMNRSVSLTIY

[13] = target: Phosphatidylinositol 4-kinase beta (Homo sapiens, UniProt Q9UBF8); assay: Inhibition of PIK4CB in human HeLa cells lysate at 10 uM pre incubated for 15 mins followed by ATP acyl phosphate probe addition and measured after 10 mins by LC-MS/MS analysis relative to control; type: subcellular; details: time 25.0 min
[14] = target: Serine/threonine-protein kinase Nek7 (Homo sapiens, UniProt Q8TDX7); assay: Inhibition of NEK7 in human HeLa cells lysate at 2 uM pre incubated for 15 mins followed by ADP acyl phosphate probe addition and measured after 10 mins by LC-MS/MS analysis relative to control; type: subcellular; details: time 25.0 min
Chain of Serine/threonine-protein kinase Nek7 (Q8TDX7 whole entry, looked up): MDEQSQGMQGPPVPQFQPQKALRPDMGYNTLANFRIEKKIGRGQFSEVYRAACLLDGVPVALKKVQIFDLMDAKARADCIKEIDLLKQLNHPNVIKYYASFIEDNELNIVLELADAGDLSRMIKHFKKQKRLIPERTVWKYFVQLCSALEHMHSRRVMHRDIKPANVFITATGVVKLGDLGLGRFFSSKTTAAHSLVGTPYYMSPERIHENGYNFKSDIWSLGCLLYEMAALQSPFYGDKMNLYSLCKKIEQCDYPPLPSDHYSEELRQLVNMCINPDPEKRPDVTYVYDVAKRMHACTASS

[15] = target: T2, Interleukin-1 receptor-associated kinase 4 (Homo sapiens) (UniProt Q9NWZ3); assay: Inhibition of IRAK4 in human HeLa cells lysate at 50 uM pre incubated for 15 mins followed by ADP acyl phosphate probe addition and measured after 10 mins by LC-MS/MS analysis relative to control; type: subcellular; details: time 25.0 min
T2 sequence (whole entry): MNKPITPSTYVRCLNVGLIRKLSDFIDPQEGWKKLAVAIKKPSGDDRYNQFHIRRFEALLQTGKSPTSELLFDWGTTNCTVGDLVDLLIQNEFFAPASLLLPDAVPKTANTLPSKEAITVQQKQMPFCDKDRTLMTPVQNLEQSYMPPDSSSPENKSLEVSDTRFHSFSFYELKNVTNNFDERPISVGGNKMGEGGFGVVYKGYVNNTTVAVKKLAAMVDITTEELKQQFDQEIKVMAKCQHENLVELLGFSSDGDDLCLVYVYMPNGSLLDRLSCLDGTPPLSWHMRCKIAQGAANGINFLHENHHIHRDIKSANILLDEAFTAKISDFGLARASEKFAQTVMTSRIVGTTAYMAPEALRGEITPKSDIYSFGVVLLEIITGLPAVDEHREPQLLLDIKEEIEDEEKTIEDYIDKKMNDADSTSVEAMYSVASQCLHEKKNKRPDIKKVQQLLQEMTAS

[16] = target: Ribosomal protein S6 kinase alpha-5 (Homo sapiens, UniProt O75582); assay: Inhibition of MSK1 domain 1 in human HeLa cells lysate at 2 uM pre incubated for 15 mins followed by ADP acyl phosphate probe addition and measured after 10 mins by LC-MS/MS analysis relative to control; type: subcellular; details: time 25.0 min
Chain of Ribosomal protein S6 kinase alpha-5 (O75582 whole entry, looked up, the tested form may be a part): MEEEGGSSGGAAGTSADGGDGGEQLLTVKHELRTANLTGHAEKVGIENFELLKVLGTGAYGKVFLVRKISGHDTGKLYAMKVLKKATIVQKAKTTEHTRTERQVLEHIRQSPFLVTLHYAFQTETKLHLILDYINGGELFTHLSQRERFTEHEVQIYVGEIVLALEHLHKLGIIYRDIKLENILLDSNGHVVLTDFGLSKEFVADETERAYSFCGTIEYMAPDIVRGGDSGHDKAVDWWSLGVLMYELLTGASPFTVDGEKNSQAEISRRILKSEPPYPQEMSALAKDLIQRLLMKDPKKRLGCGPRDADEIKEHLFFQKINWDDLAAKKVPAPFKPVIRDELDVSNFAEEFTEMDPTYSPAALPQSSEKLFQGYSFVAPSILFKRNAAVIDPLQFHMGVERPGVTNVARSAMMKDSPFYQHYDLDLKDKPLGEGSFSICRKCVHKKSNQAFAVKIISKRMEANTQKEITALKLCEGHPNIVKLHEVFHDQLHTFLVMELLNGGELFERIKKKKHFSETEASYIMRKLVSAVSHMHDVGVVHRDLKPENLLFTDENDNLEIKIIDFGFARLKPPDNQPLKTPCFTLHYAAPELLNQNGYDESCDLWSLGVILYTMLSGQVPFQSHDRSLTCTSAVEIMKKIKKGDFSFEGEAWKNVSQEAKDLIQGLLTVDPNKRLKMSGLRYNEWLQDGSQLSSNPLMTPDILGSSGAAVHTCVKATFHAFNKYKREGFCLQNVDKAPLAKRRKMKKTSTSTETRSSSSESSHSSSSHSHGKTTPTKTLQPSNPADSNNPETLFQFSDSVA

Compound `CCOc1cc(N2CCC(O)CC2)ccc1Nc1ncc2c(n1)N(C)c1ccccc1C(=O)N2C` has a Kd [1] of 600 nM, an inhibition [2] of -2.4% and an IC50 [3] of 26 µM. It also gave an inhibition at 10 µM [4] of -11.8%, an IC50 [5] greater than 50 µM and an inhibition [6] of 3.2%. For the same compound, the inhibition [7] was -4.6%, the inhibition [8] was -8% and the inhibition [9] was 7.7%. For the same compound, the IC50 [10] was greater than 50 µM, the Activity [11] was 2.5 g/dL and the inhibition [12] was -5.2%. For the same compound, the inhibition [13] was 25.8%, the inhibition [14] was 14.2% and the inhibition [15] was -0.4%. It also gave an inhibition [16] of 21.5%.
